# According to paper PMC7340117 (SLAS discovery : advancing life sciences R & D, 2019):
# Read-outs that look alike come from different tables or passages of the source.
# Key:
# [1] = molecular target: T1, human fumarate hydratase (Homo sapiens, UniProt P07954); experiment: fluorescence-based FH assay coupled to MDH/diaphorase/resazurin; assay type: biochemical; settings: for Emax: read-out: Efficacy; for activity in FH assay (in words): human FH assay with fumarate
# T1 sequence (P07954 45-510): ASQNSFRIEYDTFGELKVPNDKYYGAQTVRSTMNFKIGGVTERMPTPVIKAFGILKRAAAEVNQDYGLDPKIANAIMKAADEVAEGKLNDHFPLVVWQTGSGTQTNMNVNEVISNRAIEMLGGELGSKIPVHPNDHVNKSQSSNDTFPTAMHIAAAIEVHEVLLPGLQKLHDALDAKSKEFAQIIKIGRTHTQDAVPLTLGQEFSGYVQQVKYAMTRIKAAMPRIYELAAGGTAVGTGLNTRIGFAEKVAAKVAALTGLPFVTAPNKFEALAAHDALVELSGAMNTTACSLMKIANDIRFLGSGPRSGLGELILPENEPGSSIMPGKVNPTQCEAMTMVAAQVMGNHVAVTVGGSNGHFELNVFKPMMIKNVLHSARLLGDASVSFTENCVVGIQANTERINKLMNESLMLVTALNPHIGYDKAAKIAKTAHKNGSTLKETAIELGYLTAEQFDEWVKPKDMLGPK
# [2] = Amplex red REDOX assay
# How it was run: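 Test compound (20 nL) was pinned into HBSS (1.26 mM CaCl2, 0.49 mM MgCl2, 1 g/L D-glucose), and background fluorescence was read (ex/em 525/598 nm). An equal volume of 2X Amplex Red mix (100 µM Amplex Red, 200 µM DTT, 2 U/mL HRP in HBSS) was added. After 15 min at room temperature the plate was re-read; ΔRFU = 15 min − 0 min. DMSO was the negative control; walrycin B and […] were positive controls.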
# [3] = aqueous kinetic solubility assay; assay type: physicochemical; settings: aqueous medium, kinetic from dmso stock
# [4] = parallel artificial membrane permeability assay; assay type: in vitro ADME
# [5] = rat microsomal stability assay; assay type: in vitro ADME; settings: liver microsomes
# [6] = molecular target: T1, human fumarate hydratase; experiment: microscale thermophoresis; assay type: binding
# How it was run: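 Recombinant C-terminally His-tagged human FH (200 nM) was labelled with RED-tris-NTA dye (100 nM) in PBS-T pH 7.4, mixed 1:1 for 30 min at RT, and spun 15,000 x g. Compound: 16-point 1:2 DMSO series from 10 mM, diluted 20-fold in PBS-T, mixed 1:1 with protein (50 nM FH), 2–3 min RT. Settings: LED 40%, MST 40%/60%, laser 30 s on. Kd taken from cold/hot regions.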
# [7] = molecular target: T1, human fumarate hydratase; experiment: FH assay without fumarate; assay type: biochemical; settings: no fumarate added
# [8] = molecular target: T2, malate dehydrogenase (Sus scrofa, UniProt P00346); experiment: MDH assay without malate; assay type: biochemical, pig; settings: no malate added
# T2 sequence (P00346 25-338): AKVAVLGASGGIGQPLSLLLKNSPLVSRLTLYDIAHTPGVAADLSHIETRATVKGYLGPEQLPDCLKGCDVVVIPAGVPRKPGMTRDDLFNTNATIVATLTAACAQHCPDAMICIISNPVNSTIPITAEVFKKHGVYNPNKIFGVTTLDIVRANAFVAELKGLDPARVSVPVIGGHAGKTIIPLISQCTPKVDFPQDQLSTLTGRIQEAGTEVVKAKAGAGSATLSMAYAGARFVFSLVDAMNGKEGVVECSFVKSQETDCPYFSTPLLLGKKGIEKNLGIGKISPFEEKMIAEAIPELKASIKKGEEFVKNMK
# [9] = molecular target: T3, L-malate dehydrogenase from pig heart (Sus scrofa, UniProt P00346); experiment: malate dehydrogenase; assay type: biochemical; settings: read-out: Km value for MDH enzyme; 10 IU/ml MDH, 5 min, room temperature
# T3 sequence (P00346 25-338): T2 sequence (P00346 25-338)
compound,measurement,setting,value
"Cn1c(=O)c2c(-c3ccccc3Br)n(Cc3ccccc3)cc2n(C)c1=O [NCGC00117701, 6-benzyl-5-(2-bromophenyl)-1,3-dimethyl-1,6-dihydro-2H-pyrrolo[3,4-d]pyrimidine-2,4(3H)-dione]",AC50,[1],28.1 µM
same,Emax,[1],78.1%
Cn1nc(-c2ccc(C(F)(F)F)cc2)nc2c(=O)n(C)c(=O)nc1-2 [Walrycin B],redox activity in amplex red assay (in words),[2],weak
same,redox activity in amplex red assay (in words),[2]; listed as walrycin B,weak REDOX activity
Cn1c(=O)c2c(-c3ccccc3)n(CCCO)cc2n(C)c1=O [NCGC00141286],activity in FH assay (in words),[1],inactive
"CCCCn1cc2c(c1-c1ccc(Br)cc1)c(=O)n(C)c(=O)n2C [NCGC00117675, 5-(4-bromophenyl)-6-butyl-1,3-dimethyl-1,6-dihydro-2H-pyrrolo[3,4-d]pyrimidine-2,4(3H)-dione]",solubility,[3],< 1 µg/mL
same,PAMPA permeability pH 5,[4],"1,194 1×10–6 cm/s"
same,PAMPA Permeability pH 7.4,[4],"1,507 1×10–6 cm/s"
same,PAMPA permeability at pH 7.4 (in words),[4],high permeability
same,AC50,[1],9.98 µM
same,Emax,[1],79%
same,half-life,[5],7.68 min
same,Kd,[6],23.3 µM
"CCCCCn1cc2c(c1-c1ccc(Br)cc1)c(=O)n(C)c(=O)n2C [NCGC00117671, 5-(4-bromophenyl)-1,3-dimethyl-6-pentyl-1,6-dihydro-2H-pyrrolo[3,4-d]pyrimidine-2,4(3H)-dione]",solubility,[3],< 1 µg/mL
same,PAMPA permeability pH 5,[4],945.87 1×10–6 cm/s
same,PAMPA Permeability pH 7.4,[4],Not conclusive
same,AC50,[1],7.93 µM
same,Emax,[1],60.1%
same,half-life,[5],6.39 min
O=C(O)C(O)C(O)C(=O)O (centres unmarked) [tartrate],signal in FH assay in the absence of fumarate (in words),[7],can drive both enzymes
same,signal in MDH assay in the absence of malate (in words),[8],can drive both enzymes
"O=C(O)/C=C/C(=O)O [fumarate, reference compound]",Km,"[1]; read-out: Km value for FH enzyme, 10 nM FH, 15 min, room temperature",41 ± 1.1 µM
"O=C([O-])C(O)C(O)C(=O)[O-].[K+].[Na+] (centres unmarked) [Potassium sodium tartrate, reference compound]",activity in FH assay (in words),[1],increased activity
O=C(O)CC(O)C(=O)O (centres unmarked) [malate],Km,[9],225 ± 30 µM
"CCCCn1cc2c(c1-c1ccc(Cl)cc1)c(=O)n(C)c(=O)n2C [NCGC00115662, 6-butyl-5-(4-chlorophenyl)-1,3-dimethyl-1,6-dihydro-2H-pyrrolo[3,4-d]pyrimidine-2,4(3H)-dione]",AC50,[1],25.1 µM
same,Emax,[1],60.5%
"Cn1c(=O)c2c(-c3ccc(Cl)cc3)n(CCc3ccccc3)cc2n(C)c1=O [NCGC00102736, 5-(4-chlorophenyl)-1,3-dimethyl-6-phenethyl-1,6-dihydro-2H-pyrrolo[3,4-d]pyrimidine-2,4(3H)-dione]",solubility,[3],2.15 µg/mL
same,PAMPA permeability pH 5,[4],762.26 1×10–6 cm/s
same,PAMPA Permeability pH 7.4,[4],"1,224.00 1×10–6 cm/s"
same,PAMPA permeability at pH 7.4 (in words),[4],high permeability
same,AC50,[1],8.89 µM
same,Emax,[1],79.4%
same,half-life,[5],1.11 min
same,Kd,[6],18.3 µM
"Cn1c(=O)c2c(-c3ccccc3Cl)n(Cc3ccc(Cl)cc3)cc2n(C)c1=O [NCGC00115668, 6-(4-chlorobenzyl)-5-(2-chlorophenyl)-1,3-dimethyl-1,6-dihydro-2H-pyrrolo[3,4-d]pyrimidine-2,4(3H)-dione]",AC50,[1],15.8 µM
same,Emax,[1],45.5%
"Cn1c(=O)c2c(-c3ccc(Br)cc3)n(CCc3ccccc3)cc2n(C)c1=O [NCGC00117693, 5-(4-bromophenyl)-1,3-dimethyl-6-phenethyl-1,6-dihydro-2H-pyrrolo[3,4-d]pyrimidine-2,4(3H)-dione]",solubility,[3],14.7 µg/mL
same,PAMPA permeability pH 5,[4],590 1×10–6 cm/s
same,PAMPA Permeability pH 7.4,[4],Not conclusive
same,AC50,[1],7.06 µM
same,Emax,[1],63.7%
same,half-life,[5],1.23 min
"Cn1c(=O)c2c(-c3ccc(Cl)cc3)n(Cc3ccc(Cl)cc3)cc2n(C)c1=O [NCGC00115664, 6-(4-chlorobenzyl)-5-(4-chlorophenyl)-1,3-dimethyl-1,6-dihydro-2H-pyrrolo[3,4-d]pyrimidine-2,4(3H)-dione]",AC50,[1],17.7 µM
same,Emax,[1],52%
"CCCCCn1cc2c(c1-c1ccc(Cl)cc1)c(=O)n(C)c(=O)n2C [NCGC00115666, 5-(4-chlorophenyl)-1,3-dimethyl-6-pentyl-1,6-dihydro-2H-pyrrolo[3,4-d]pyrimidine-2,4(3H)-dione]",AC50,[1],5.61 µM
same,Emax,[1],35%
"Cn1c(=O)c2c(-c3ccccc3Br)n(CCc3ccccc3)cc2n(C)c1=O [NCGC00117727, 5-(2-bromophenyl)-1,3-dimethyl-6-phenethyl-1,6-dihydro-2H-pyrrolo[3,4-d]pyrimidine-2,4(3H)-dione]",AC50,[1],25.1 µM
same,Emax,[1],70%
"COc1ccc(CCn2cc3c(c2-c2ccc(Br)cc2)c(=O)n(C)c(=O)n3C)cc1OC [NCGC00117695, 5-(4-bromophenyl)-6-(3,4-dimethoxyphenethyl)-1,3-dimethyl-1,6-dihydro-2H-pyrrolo[3,4-d]pyrimidine-2,4(3H)-dione]",AC50,[1],31.5 µM
same,Emax,[1],79.5%
"CCCCCn1cc2c(c1-c1ccccc1Br)c(=O)n(C)c(=O)n2C [NCGC00117699, 5-(2-bromophenyl)-1,3-dimethyl-6-pentyl-1,6-dihydro-2H-pyrrolo[3,4-d]pyrimidine-2,4(3H)-dione]",AC50,[1],31.5 µM
same,Emax,[1],49.7%
O=C1C(Cl)=C(Cl)C(=O)C(Cl)=C1Cl [Chloranil],redox activity in amplex red assay (in words),[2],strong REDOX activity
